Measurements reported in ChEMBL document CHEMBL1156597, “Structure-activity relationship of kahalalide F synthetic analogues” (J Med Chem, 2008).

Experiments:
[1] = Cytotoxicity against human HeLa-APL cells after 48 hrs by SRB assay; assay type: functional
In short: (§1)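 Cells grown in RPMI 1640 with 10% FBS and penicillin/streptomycin at 37 °C and 5% CO₂, trypsinized, then seeded at 5 × 10³/well. After 18 h drug-free attachment, samples in DMSO/EtOH/PBS (0.5:0.5:99) were added for 48 h continuous exposure. Cells were fixed with cold TCA (1 h, 4 °C) and stained with SRB (10 min). Tris-solubilized stain read at 490 nm. Triplicate wells, mean ± SD; GI₅₀ derived.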

[2] = test system: SK-BR-3; assay: Cytotoxicity against human SKBR3 cells after 48 hrs by SRB assay; assay type: functional; details: SK-BR-3, 48 h; for GI50: read-out: GI50; for CC50: read-out: LC50 (the source's name); in short: as §1
[3] = test system: HT-29; assay: Cytotoxicity against human HT29 cells after 48 hrs by SRB assay; assay type: functional, cell-based; details: Homo sapiens, HT-29, 48 h; for CC50: read-out: LC50 (the source's name); in short: as §1
[4] = Cytotoxicity against human IGROV-ET cells after 48 hrs by SRB assay; assay type: functional; details: for CC50: read-out: LC50 (the source's name); in short: as §1
[5] = test system: SK-MEL-28; assay: Cytotoxicity against human SK-MEL-28 cells after 48 hrs by SRB assay; assay type: functional, cell-based; details: Homo sapiens, SK-MEL-28, 48 h; for CC50: read-out: LC50 (the source's name); for GI50: read-out: GI50; in short: as §1
[6] = test system: DU-145; assay: Cytotoxicity against human DU145 cells after 48 hrs by SRB assay; assay type: functional, cell-based; details: Homo sapiens, DU-145, 48 h; for CC50: read-out: LC50 (the source's name); in short: as §1
[7] = test system: LoVo; assay: Cytotoxicity against human LoVo cells after 48 hrs by SRB assay; assay type: functional; details: for CC50: read-out: LC50 (the source's name)
[8] = test system: A549; assay: Cytotoxicity against human A549 cells after 48 hrs by SRB assay; assay type: functional, cell-based; details: Homo sapiens, A549, 48 h; in short: as §1
[9] = test system: PANC-1; assay: Cytotoxicity against human PANC1 cells after 48 hrs by SRB assay; assay type: functional; details: PANC-1, 48 h; for CC50: read-out: LC50 (the source's name); in short: as §1
[10] = Cytotoxicity against human IGROV cells after 48 hrs by SRB assay; assay type: functional; details: for CC50: read-out: LC50 (the source's name); in short: as §1
[11] = test system: HeLa; assay: Cytotoxicity against human HeLa cells after 48 hrs by SRB assay; assay type: functional; details: for CC50: read-out: LC50 (the source's name); in short: as §1
[12] = test system: K562; assay: Cytotoxicity against human K562 cells after 48 hrs by SRB assay; assay type: functional; details: K562, 48 h, read-out: LC50 (the source's name); in short: as §1
[13] = test system: LoVo; assay: Cytotoxicity against human doxorubicin resistant LoVo cells after 48 hrs by SRB assay; assay type: functional; details: for CC50: read-out: LC50 (the source's name); in short: as §1

Row | SMILES | LC50 (concentration giving 50% net cell kill) [1] | GI50 [3] | TGI [3] | CC50 [3] | CC50 [4] | CC50 [5] | TGI [6] | GI50 ([6]; read-out: GI50) | CC50 [6] | GI50 [7] | TGI [7] | CC50 [7] | LC50 [8] | GI50 [9] | TGI [9] | CC50 [9] | CC50 [10] | GI50 [11] | TGI [11] | CC50 [11] | also measured
1 | CC[C@@H](C)[C@@H](NC(=O)[C@H](CCCN)NC(=O)[C@H]1CCCN1C(=O)[C@H](NC(=O)[C@@H](NC(=O)[C@@H](NC(=O)[C@H](NC(=O)CCCC(C)C)C(C)C)[C@@H](C)O)C(C)C)C(C)C)C(=O)N[C@H]1C(=O)N[C@H]([C@H](C)CC)C(=O)N[C@H](C(C)C)C(=O)N[C@@H](Cc2ccccc2)C(=O)N/C(=C\c2ccccc2)C(=O)N[C@@H](C(C)C)C(=O)O[C@H]1C | 704 nM | 5130 nM | 10100 nM | 5220 nM | 629 nM | 1390 nM | 1120 nM | 1390 nM | 893 nM | 836 nM | 1420 nM | 1890 nM | 1110 nM | 4540 nM | 4450 nM | 2140 nM | 559 nM | 1500 nM | 1180 nM | 936 nM | TGI [2]: 1150 nM; GI50 [2]: 601 nM; CC50 [2]: 806 nM
2 | CC[C@@H](C)[C@@H](NC(=O)[C@H](CCCN)NC(=O)[C@H]1CCCN1C(=O)[C@H](NC(=O)[C@@H](NC(=O)[C@@H](NC(=O)[C@H](NC(=O)CCCC(C)C)C(C)C)[C@@H](C)O)C(C)C)C(C)C)C(=O)N[C@H]1C(=O)N[C@H]([C@H](C)CC)C(=O)N[C@H](C(C)C)C(=O)N[C@@H](Cc2ccccc2)C(=O)N[C@H]([C@H](C)O)C(=O)N[C@@H](C(C)C)C(=O)O[C@H]1C | 1200 nM | 11800 nM | 10400 nM | 5370 nM | 1030 nM | 2540 nM |  |  | 1500 nM | 3440 nM | 4230 nM | 4420 nM | 1150 nM | 4880 nM | 4580 nM | 2210 nM | 941 nM |  |  | 1490 nM | TGI [2]: 6690 nM; GI50 [2]: 6150 nM; CC50 [2]: 1880 nM
3 | C/C=C1\NC(=O)[C@H](Cc2ccccc2)NC(=O)[C@@H](C(C)C)NC(=O)[C@@H]([C@H](C)CC)NC(=O)[C@H](NC(=O)[C@H](NC(=O)[C@H](CCCN)NC(=O)[C@H]2CCCN2C(=O)[C@H](NC(=O)[C@@H](NC(=O)[C@@H](NC(=O)[C@H](NC(=O)CC(C)C)C(C)C)[C@@H](C)O)C(C)C)C(C)C)[C@H](C)CC)[C@H](C)OC(=O)[C@H](C(C)C)NC1=O | 1690 nM | 2980 nM | 3060 nM | 3140 nM | 708 nM | 1330 nM | 1860 nM | 2070 nM | 1660 nM | 1630 nM | 1990 nM | 2420 nM | 1710 nM |  |  | 2880 nM | 848 nM | 2090 nM | 2090 nM | 1630 nM | GI50 [1]: 2330 nM; TGI [1]: 2000 nM; CC50 [12]: 3810 nM; TGI [5]: 1620 nM; GI50 [5]: 1980 nM; TGI [8]: 1700 nM; GI50 ([8]; read-out: GI50): 1680 nM; GI50 [13]: 882 nM; TGI [13]: 1390 nM; CC50 [13]: 1880 nM
4 | C/C=C1\NC(=O)[C@H](Cc2ccccc2)NC(=O)[C@@H](C(C)C)NC(=O)[C@@H]([C@H](C)CC)NC(=O)[C@H](NC(=O)[C@H](NC(=O)[C@H](CCCN)NC(=O)[C@H]2CCCN2C(=O)[C@H](NC(=O)[C@@H](NC(=O)[C@@H](NC(=O)[C@H](NC(=O)c2ccc(C)cc2)C(C)C)[C@@H](C)O)C(C)C)C(C)C)[C@H](C)CC)[C@H](C)OC(=O)[C@H](C(C)C)NC1=O |  |  |  |  | 422 nM |  |  |  |  |  |  |  |  |  |  |  | 394 nM |  |  |  | GI50 [1]: 950 nM; TGI [1]: 898 nM; GI50 [4]: 421 nM; GI50 ([4]; read-out: GI50): 365 nM; GI50 [10]: 447 nM; GI50 ([10]; read-out: GI50): 479 nM
5 | C/C=C1\NC(=O)[C@H](Cc2ccccc2)NC(=O)[C@@H](C(C)C)NC(=O)[C@@H]([C@H](C)CC)NC(=O)[C@H](NC(=O)[C@H](NC(=O)[C@H](CCCN)NC(=O)[C@H]2CCCN2C(=O)[C@H](NC(=O)[C@@H](NC(=O)[C@@H](NC(=O)[C@@H](CCC(=O)O)NC(=O)CCCC(C)C)[C@@H](C)O)C(C)C)C(C)C)[C@H](C)CC)[C@H](C)OC(=O)[C@H](C(C)C)NC1=O | 1800 nM | 2910 nM | 2960 nM | 3010 nM | 705 nM | 1950 nM | 3010 nM | 2840 nM | 1660 nM | 1950 nM | 2200 nM | 2490 nM | 1800 nM | 5310 nM | 4880 nM | 2770 nM | 844 nM | 2940 nM | 2720 nM | 1570 nM | GI50 [1]: 2910 nM; TGI [1]: 3570 nM; GI50 [4]: 969 nM; GI50 ([4]; read-out: GI50): 1310 nM; CC50 [12]: 3040 nM; TGI [5]: 3750 nM; GI50 [5]: 3730 nM; TGI [8]: 2960 nM; GI50 ([8]; read-out: GI50): 3250 nM; GI50 [13]: 2030 nM; TGI [13]: 2220 nM; CC50 [13]: 2430 nM
6 | C/C=C1\NC(=O)[C@H](Cc2ccccc2)NC(=O)[C@@H](C(C)C)NC(=O)[C@@H]([C@H](C)CC)NC(=O)[C@H](NC(=O)[C@H](NC(=O)[C@H](CCCNC(=O)c2cc(F)c(F)c(F)c2F)NC(=O)[C@H]2CCCN2C(=O)[C@H](NC(=O)[C@@H](NC(=O)[C@@H](NC(=O)[C@H](NC(=O)CCCC(C)C)C(C)C)[C@@H](C)O)C(C)C)C(C)C)[C@H](C)CC)[C@H](C)OC(=O)[C@H](C(C)C)NC1=O | 869 nM | 116 nM | 95.1 nM | 202 nM | 441 nM | 1060 nM |  | 726 nM | 831 nM | 84.2 nM | 93.8 nM | 104 nM | 1040 nM | 1580 nM | 1580 nM | 1580 nM | 274 nM | 288 nM | 685 nM | 861 nM | GI50 [1]: 493 nM; TGI [1]: 595 nM; GI50 [4]: 357 nM; GI50 ([4]; read-out: GI50): 332 nM; CC50 [12]: 172 nM; TGI [5]: 1060 nM; GI50 [5]: 984 nM; GI50 [6]: 831 nM; TGI [8]: 1040 nM; GI50 ([8]; read-out: GI50): 1040 nM; GI50 [10]: 217 nM; GI50 ([10]; read-out: GI50): 182 nM; CC50 [13]: 87.8 nM
7 | C/C=C1\NC(=O)[C@H](Cc2ccccc2)NC(=O)[C@@H](C(C)C)NC(=O)[C@@H]([C@H](C)CC)NC(=O)[C@H](NC(=O)[C@H](NC(=O)[C@H](CCCN)NC(=O)[C@H]2CCCN2C(=O)[C@H](NC(=O)[C@@H](NC(=O)[C@@H](NC(=O)[C@H](NC(=O)CC[C@@H](C)[C@H]2CC[C@H]3[C@@H]4CC[C@@H]5C[C@H](O)CC[C@]5(C)[C@H]4CC[C@]23C)C(C)C)[C@@H](C)O)C(C)C)C(C)C)[C@H](C)CC)[C@H](C)OC(=O)[C@H](C(C)C)NC1=O | 3580 nM |  |  | 10300 nM | 2280 nM | 3870 nM | 6000 nM | 5100 nM | 3310 nM | 14900 nM | 16900 nM | 9830 nM | 3580 nM | 4350 nM | 9720 nM | 5520 nM | 2710 nM | 740 nM | 5420 nM | 3130 nM | TGI [4]: 5580 nM; GI50 ([4]; read-out: GI50): 4400 nM; CC50 [12]: 8320 nM; CC50 [13]: 9860 nM
8 | C/C=C1\NC(=O)[C@H](Cc2ccccc2)NC(=O)[C@@H](C(C)C)NC(=O)[C@@H]([C@H](C)CC)NC(=O)[C@H](NC(=O)[C@H](NC(=O)[C@H](CCCN)NC(=O)[C@H]2CCCN2C(=O)[C@H](NC(=O)[C@@H](NC(=O)[C@@H](NC(=O)[C@@H](CCC(N)=O)NC(=O)CCCC(C)C)[C@@H](C)O)C(C)C)C(C)C)[C@H](C)CC)[C@H](C)OC(=O)[C@H](C(C)C)NC1=O | 1800 nM | 2300 nM | 2560 nM | 2870 nM | 653 nM | 1230 nM | 1390 nM | 1460 nM | 1320 nM | 1460 nM | 1800 nM | 2220 nM | 664 nM | 168 nM | 222 nM | 361 nM | 743 nM | 452 nM | 649 nM | 915 nM | GI50 [1]: 2420 nM; TGI [1]: 3200 nM; GI50 [4]: 947 nM; GI50 ([4]; read-out: GI50): 1330 nM; CC50 [12]: 2790 nM; TGI [5]: 1280 nM; GI50 [5]: 1340 nM; GI50 [8]: 350 nM; GI50 ([8]; read-out: GI50): 234 nM; GI50 [13]: 610 nM; TGI [13]: 1080 nM; CC50 [13]: 1670 nM
